# Laboratory results: ChEMBL document CHEMBL4138314, “Synthesis and Evaluation of N-Phenyl-3-sulfamoyl-benzamide Derivatives as Capsid Assembly Modulators Inhibiting Hepatitis B Virus (HBV)” (J Med Chem, 2018)
# Active and inactive are the calls of the source. The calls are words filed in the database; no cut-off is given here.
# How the values were obtained:
# [1] = Cmax in C57BL/6 mouse at 50 mg/kg, po by LC-MS/MS analysis; type: ADME, organism-based; set-up: dose 50 mg/kg, route oral; conditions: in vivo
# [2] = Cmax in C57BL/6 mouse at 50 mg/kg, sc by LC-MS/MS analysis; type: ADME, organism-based; set-up: dose 50 mg/kg, route subcutaneous; conditions: in vivo
# [3] = Half life in humanized mouse at 50 mg/kg, sc measured on day 1 post dose by LC-MS/MS analysis; type: ADME, organism-based; conditions: in vivo
# [4] = AUC (0 to 24 hrs) in humanized mouse at 200 mg/kg, sc measured on day 1 post dose by LC-MS/MS analysis; type: ADME, organism-based; set-up: dose 200 mg/kg, time < 24 hr, route subcutaneous; conditions: in vivo
# [5] = Volume of distribution at steady state in C57BL/6 mouse at 2.5 mg/kg, iv by LC-MS/MS analysis; type: ADME, organism-based; conditions: in vivo, read-out: Vdss
# Hepatitis B virus = assay: Antiviral activity against Hepatitis B virus infected in human HepG2.117 cells assessed as inhibition of viral DNA level after 3 days by real time PCR; type: functional, organism-based; conditions: HepG2.117, 72 h
# Cytochrome P450 2C8 = molecular target: T1, Cytochrome P450 2C8 (Homo sapiens, UniProt P10632); assay: Inhibition of CYP2C8 (unknown origin); type: ADME
# T1 sequence (P10632 whole entry): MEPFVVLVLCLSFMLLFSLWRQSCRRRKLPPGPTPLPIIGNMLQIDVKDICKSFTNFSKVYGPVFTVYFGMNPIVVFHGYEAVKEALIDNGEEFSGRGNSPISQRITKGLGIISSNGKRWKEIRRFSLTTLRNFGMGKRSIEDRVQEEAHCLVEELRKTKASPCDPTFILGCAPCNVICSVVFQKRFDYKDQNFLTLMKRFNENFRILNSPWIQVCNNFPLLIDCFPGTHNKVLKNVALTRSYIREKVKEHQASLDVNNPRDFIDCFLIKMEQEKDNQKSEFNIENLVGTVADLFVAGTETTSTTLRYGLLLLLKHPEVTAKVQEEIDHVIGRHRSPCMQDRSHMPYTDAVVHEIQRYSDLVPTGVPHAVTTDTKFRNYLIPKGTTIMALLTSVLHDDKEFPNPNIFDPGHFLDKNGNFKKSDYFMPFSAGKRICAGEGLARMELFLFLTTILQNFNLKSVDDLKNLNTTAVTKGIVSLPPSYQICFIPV
# [6] = AUC (0 to last) in C57BL/6 mouse at 10 mg/kg, po by LC-MS/MS analysis; type: ADME, organism-based; set-up: dose 10 mg/kg, time 0 - last, route oral; conditions: in vivo
# How it was run: (§1)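 Single-dose PK in C57BL/6 mice after intravenous or oral dosing, with oral doses of 10 and 50 mg/kg; plasma clearance and volume of distribution taken from the i.v. arm.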
# [7] = Half life in C57BL/6 mouse at 50 mg/kg, po by LC-MS/MS analysis; type: ADME, organism-based; conditions: in vivo; how it was run: as §1
# [8] = Half life in C57BL/6 mouse at 2.5 mg/kg, iv by LC-MS/MS analysis; type: ADME, organism-based; conditions: in vivo; how it was run: as §1
# [9] = Drug uptake in C57BL/6 mouse plasma at 50 mg/kg, sc after 24 hrs by LC-MS/MS analysis; type: ADME, organism-based
# How it was run: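 C57BL/6 mice dosed subcutaneously once at 50 mg/kg, given to bypass first-pass metabolism; compound measured in plasma (ng/mL) and liver (ng/g) 24 h after dosing.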
# [10] = Tmax in humanized mouse at 200 mg/kg, sc measured on day 1 post dose by LC-MS/MS analysis; type: ADME, organism-based; conditions: in vivo
# Cytochrome P450 3A4 = Cytochrome P450 3A4 (Homo sapiens, UniProt P08684); assay: Inhibition of CYP3A4 (unknown origin); type: ADME
# [11] = Unbound fraction in human plasma; type: ADME, cell-free
# [12] = Half life in humanized mouse at 200 mg/kg, sc measured on day 1 post dose by LC-MS/MS analysis; type: ADME, organism-based; conditions: in vivo
# [13] = AUC (0 to last) in C57BL/6 mouse at 50 mg/kg, sc by LC-MS/MS analysis; type: ADME, organism-based; set-up: dose 50 mg/kg, time 0 - last, route subcutaneous; conditions: in vivo
# Cytochrome P450 2D6 = Cytochrome P450 2D6 (Homo sapiens, UniProt P10635); assay: Inhibition of CYP2D6 (unknown origin); type: ADME
# [14] = AUC (0 to last) in C57BL/6 mouse at 2.5 mg/kg, iv by LC-MS/MS analysis; type: ADME, organism-based; set-up: dose 2.5 mg/kg, route intravenous, time 0 - last; conditions: in vivo
# [15] = molecular target: T2, 5-hydroxytryptamine receptor 2B (Homo sapiens, UniProt P41595); assay: Agonist activity at 5-HT2B (unknown origin); type: functional
# [16] = molecular target: T2, 5-hydroxytryptamine receptor 2B; assay: Antagonist activity at 5-HT2B (unknown origin); type: functional
# How it was run: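 Receptor/ion channel/transporter panel of 80 targets screened at 10 µM, giving percent effect at 5-HT2B; follow-up 5-HT2B functional testing in agonist and antagonist modes, with antagonist IC50 determined.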
# [17] = Cmax in humanized mouse at 50 mg/kg, sc for 8 days measured on day 8 post last dose by LC-MS/MS analysis; type: ADME, organism-based; set-up: dose 50 mg/kg, route subcutaneous; conditions: in vivo
# Cytochrome P450 1A2 = molecular target: T3, Cytochrome P450 1A2 (Homo sapiens, UniProt P05177); assay: Inhibition of CYP1A2 (unknown origin); type: ADME
# T3 sequence (P05177 whole entry): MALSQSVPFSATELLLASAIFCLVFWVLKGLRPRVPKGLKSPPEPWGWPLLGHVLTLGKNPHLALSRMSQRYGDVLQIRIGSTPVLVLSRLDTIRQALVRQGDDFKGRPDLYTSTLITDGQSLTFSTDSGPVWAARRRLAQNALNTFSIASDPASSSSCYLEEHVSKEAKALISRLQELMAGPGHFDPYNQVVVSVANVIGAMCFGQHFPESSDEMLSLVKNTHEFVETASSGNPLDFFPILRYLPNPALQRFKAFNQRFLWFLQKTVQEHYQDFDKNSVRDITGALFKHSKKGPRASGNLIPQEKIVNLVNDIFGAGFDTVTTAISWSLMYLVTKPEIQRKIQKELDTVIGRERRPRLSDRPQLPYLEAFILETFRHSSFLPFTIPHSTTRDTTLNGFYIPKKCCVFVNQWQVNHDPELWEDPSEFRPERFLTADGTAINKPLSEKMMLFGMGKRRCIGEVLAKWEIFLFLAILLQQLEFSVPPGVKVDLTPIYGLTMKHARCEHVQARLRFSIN
# [18] = Bioavailability in C57BL/6 mouse at 50 mg/kg, sc by LC-MS/MS analysis; type: ADME, organism-based; conditions: in vivo
# [19] = AUC (0 to 24 hrs) in humanized mouse at 50 mg/kg, sc for 8 days measured on day 8 post last dose by LC-MS/MS analysis; type: ADME, organism-based; set-up: time < 24 hr, dose 50 mg/kg, route subcutaneous; conditions: in vivo
# Cytochrome P450 2C19 = Cytochrome P450 2C19 (Homo sapiens, UniProt P33261); assay: Inhibition of CYP2C19 (unknown origin); type: ADME
# [20] = AUC (0 to infinity) in humanized mouse at 50 mg/kg, sc measured on day 1 post dose by LC-MS/MS analysis; type: ADME, organism-based; set-up: dose 50 mg/kg, time infinity, route subcutaneous; conditions: in vivo
# [21] = Cmax in C57BL/6 mouse at 10 mg/kg, po by LC-MS/MS analysis; type: ADME, organism-based; set-up: dose 10 mg/kg, route oral; conditions: in vivo
# [22] = AUC (0 to infinity) in humanized mouse at 200 mg/kg, sc measured on day 1 post dose by LC-MS/MS analysis; type: ADME, organism-based; set-up: dose 200 mg/kg, route subcutaneous, time infinity; conditions: in vivo
# [23] = Plasma concentration in humanized mouse at 200 mg/kg, sc after 24 hrs by LC-MS/MS analysis; type: ADME, organism-based
# HepG2 = assay: Cytotoxicity against human HepG2 cells after 4 to 6 days by resazurin assay; type: cell-based; conditions: hepg2
# T2 sequence (P41595 whole entry): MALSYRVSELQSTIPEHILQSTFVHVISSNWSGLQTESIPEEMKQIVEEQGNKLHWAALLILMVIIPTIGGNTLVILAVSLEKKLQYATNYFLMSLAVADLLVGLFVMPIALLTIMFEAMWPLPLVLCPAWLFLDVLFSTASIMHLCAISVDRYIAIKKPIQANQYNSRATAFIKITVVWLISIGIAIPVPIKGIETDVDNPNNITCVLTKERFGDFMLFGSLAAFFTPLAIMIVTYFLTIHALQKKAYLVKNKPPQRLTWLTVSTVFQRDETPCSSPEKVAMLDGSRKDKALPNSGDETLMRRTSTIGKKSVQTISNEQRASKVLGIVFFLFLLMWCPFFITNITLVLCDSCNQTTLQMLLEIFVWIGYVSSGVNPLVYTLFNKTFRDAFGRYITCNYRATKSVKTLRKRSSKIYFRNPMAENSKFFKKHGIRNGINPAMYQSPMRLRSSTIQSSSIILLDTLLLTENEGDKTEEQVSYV
# Sequence of Cytochrome P450 2C19 (P33261 whole entry): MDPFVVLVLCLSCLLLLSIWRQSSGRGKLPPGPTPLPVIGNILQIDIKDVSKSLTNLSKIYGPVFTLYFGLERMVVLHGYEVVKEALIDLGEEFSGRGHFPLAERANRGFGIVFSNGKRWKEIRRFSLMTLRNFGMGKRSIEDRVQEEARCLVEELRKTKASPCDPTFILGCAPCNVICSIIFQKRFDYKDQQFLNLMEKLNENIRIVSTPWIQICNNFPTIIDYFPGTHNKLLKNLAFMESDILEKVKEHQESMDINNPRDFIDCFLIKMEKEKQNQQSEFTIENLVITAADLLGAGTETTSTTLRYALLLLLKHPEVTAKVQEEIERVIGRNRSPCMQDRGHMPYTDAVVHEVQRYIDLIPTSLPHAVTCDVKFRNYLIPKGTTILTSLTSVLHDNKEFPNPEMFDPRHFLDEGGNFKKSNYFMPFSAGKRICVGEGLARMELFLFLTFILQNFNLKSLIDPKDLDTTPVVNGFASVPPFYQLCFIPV
# Sequence of Cytochrome P450 2D6 (P10635 whole entry): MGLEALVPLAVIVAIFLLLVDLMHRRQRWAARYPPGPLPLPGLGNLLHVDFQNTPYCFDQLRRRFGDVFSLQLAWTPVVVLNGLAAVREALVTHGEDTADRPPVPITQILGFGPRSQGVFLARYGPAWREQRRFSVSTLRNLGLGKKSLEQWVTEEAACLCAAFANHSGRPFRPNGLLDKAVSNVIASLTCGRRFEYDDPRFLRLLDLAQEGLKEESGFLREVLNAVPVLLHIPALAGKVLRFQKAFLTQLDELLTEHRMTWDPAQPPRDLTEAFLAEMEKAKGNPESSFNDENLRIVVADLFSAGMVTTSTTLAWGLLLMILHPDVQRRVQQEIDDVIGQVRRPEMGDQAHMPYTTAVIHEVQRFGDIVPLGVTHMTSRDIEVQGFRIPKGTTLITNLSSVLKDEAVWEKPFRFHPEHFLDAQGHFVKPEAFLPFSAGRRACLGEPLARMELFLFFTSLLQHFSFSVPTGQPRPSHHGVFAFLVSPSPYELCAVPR
# Sequence of Cytochrome P450 3A4 (P08684 whole entry): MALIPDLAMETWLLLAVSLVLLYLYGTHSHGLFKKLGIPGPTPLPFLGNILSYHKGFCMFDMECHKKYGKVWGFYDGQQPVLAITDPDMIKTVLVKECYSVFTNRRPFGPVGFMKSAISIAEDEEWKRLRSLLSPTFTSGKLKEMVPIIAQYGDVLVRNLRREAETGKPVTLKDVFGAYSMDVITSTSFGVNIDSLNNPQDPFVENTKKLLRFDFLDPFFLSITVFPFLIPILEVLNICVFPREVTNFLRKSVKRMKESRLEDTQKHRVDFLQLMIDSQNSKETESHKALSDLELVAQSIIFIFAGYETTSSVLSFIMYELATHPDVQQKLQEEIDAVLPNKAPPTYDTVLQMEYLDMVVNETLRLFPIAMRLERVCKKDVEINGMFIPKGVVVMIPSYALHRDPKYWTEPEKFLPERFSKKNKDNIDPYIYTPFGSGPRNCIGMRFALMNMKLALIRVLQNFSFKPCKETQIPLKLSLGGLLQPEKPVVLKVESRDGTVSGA
smiles,measurement,setting,value
Cc1cc(NC(=O)c2cccc(S(=O)(=O)N[C@H]3CCOC3)c2)ccc1F,Cmax,[1],9440 ng/mL
same,Cmax,[2],3370 ng/mL
same,half-life,[3],1.1 h
same,AUC(0-t) at 24 h,[4],12000 ng·h/mL
same,Vd,[5],1.3 L/kg
same,EC50,Hepatitis B virus,0.43 µM
same,IC50,Cytochrome P450 2C8,> 10 µM
same,AUC(0-t),[6],1990 ng·h/mL
same,half-life,[7],2.4 h
same,half-life,[8],0.42 h
same,concentration at 24 h,[9],102 ng/mL
same,Tmax,[10],0.8 h
same,IC50,Cytochrome P450 3A4,> 10 µM
same,fraction unbound,[11],0.081
same,half-life,[12],5.6 h
same,AUC(0-t),[13],16900 ng·h/mL
same,IC50,Cytochrome P450 2D6,> 10 µM
same,AUC(0-t),[14],1240 ng·h/mL
same,Activity,[15],inactive
same,IC50,[16],4 to 5.6 µM
same,Cmax,[17],4380 ng/mL
same,IC50,Cytochrome P450 1A2,> 10 µM
same,bioavailability,[18],68%
same,AUC at 24 h,[19],19200 ng·h/mL
same,IC50,Cytochrome P450 2C19,> 10 µM
same,AUC(0-inf),[20],4780 ng·h/mL
same,Cmax,[21],1940 ng/mL
same,AUC(0-inf),[22],12700 ng·h/mL
same,concentration at 24 h,[23],1820 ng/mL
same,EC20,HepG2,10 to 30 µM
